ALR inh = inhibitors of human ALR sulfhydryl oxidase, primary screen, biochemical, H2O2 detection, HRP-luminol luminescence, single point | inhibition, % (no concentration beside the values) | purified ALR, DTT oxidation | 290,000 compounds, 3.8% hits | AID 485317, 2010 | FAD-linked sulfhydryl oxidase ALR (Homo sapiens), P55789;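 active means mean replicate inhibition above about 79%, with every replicate also reaching it, limit read from the data; inconclusive means only one of the two criteria met; inactive means mean below limit and not every replicate reaching it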
Target sequence (P55789 whole entry, looked up): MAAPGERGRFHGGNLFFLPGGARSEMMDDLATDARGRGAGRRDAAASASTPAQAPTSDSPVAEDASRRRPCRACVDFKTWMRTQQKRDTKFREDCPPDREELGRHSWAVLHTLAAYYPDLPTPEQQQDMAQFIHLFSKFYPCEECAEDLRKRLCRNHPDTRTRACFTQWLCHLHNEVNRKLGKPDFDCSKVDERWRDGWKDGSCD
Rtt109 Vps75 = inhibitors of C. albicans Rtt109/Vps75 HAT, primary screen, biochemical, ThioGlo CoA-SH fluorescence, plate reader | AID 540336, 2011 | 330,000 compounds, 0.16% hits | Histone acetyltransferase RTT109 (Candida albicans (strain SC5314 / ATCC MYA-2876)), … | purified Rtt109/Vps75, 4 h | inhibition, % at 34.9 µM;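 active means inhibition of at least 50% in every replicate; inconclusive means best replicate reaches 50% inhibition but some replicates fall short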
Target sequence (Q5AAJ8 whole entry, looked up): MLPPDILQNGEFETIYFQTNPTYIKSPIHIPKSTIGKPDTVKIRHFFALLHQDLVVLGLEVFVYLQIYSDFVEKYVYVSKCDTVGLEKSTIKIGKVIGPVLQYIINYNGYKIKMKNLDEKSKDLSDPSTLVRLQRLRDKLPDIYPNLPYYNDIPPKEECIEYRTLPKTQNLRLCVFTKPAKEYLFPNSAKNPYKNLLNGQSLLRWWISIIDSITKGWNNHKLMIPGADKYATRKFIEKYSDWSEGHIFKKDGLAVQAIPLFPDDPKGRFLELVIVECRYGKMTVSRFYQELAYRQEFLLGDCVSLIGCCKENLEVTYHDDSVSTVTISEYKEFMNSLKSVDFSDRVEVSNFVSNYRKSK
UCH37 DUB inh = inhibitors of human UCH37 deubiquitinase, primary screen, biochemical, Ub-AMC cleavage, fluorescence. Ubiquitin carboxyl-terminal hydrolase isozyme L5 (Homo sapiens), Q9Y5K5. purified proteasome/UCH37. inhibition, % (concentration not given with the values). 330,000 compounds, 0.33% hits. AID 588478, 2011;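 active means mean inhibition over replicate wells above about 20%, limit read from the data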;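 further: 0% = compound-free wells with enzyme and 100% = wells lacking proteasome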
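Schedule: 30 min plus 25 min, room temperature / Material: human UCH37 within purified proteasomes / Technique: AMC fluorescence intensity at 355/460 nm / Buffer or medium: pH 7.4 Tris-HCl (50 mM) with ovalbumin, ATP-MgCl2, DTT / Controls: wells without proteasome as full block, compound-free enzyme plus substrate as uninhibited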
M18AAP inhibitor = PfM18AAP inhibitors, malaria aminopeptidase, primary screen, biochemical, QFRET, recombinant enzyme; inhibition, % at 7.35 µM; H-Glu-NHMec fluorogenic cleavage; AID 1822, 2009; 290,000 compounds, 1.2% hits;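 active means inhibition above the campaign mean inhibition over all tested compounds plus 3 SD, cut at about 28% in these data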;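 further: 0% = plate median of test compound wells and 100% = 2 mM ZnCl2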
FAS-TE inh = FAS thioesterase domain inhibitors, primary screen, biochemical, fluorescence intensity, uHTS. Fatty acid synthase (Homo sapiens), P49327. recombinant FAS-TE, OMFH fluorogenic substrate, fluorescence endpoint. inhibition, % at 15 µM. 360,000 compounds, 0.67% hits;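 active means compounds whose normalised, plate-corrected inhibition of enzyme fluorescence in the single-dose primary screen is 50% or more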;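 further: 0% = DMSO with enzyme and 100% = substrate without enzyme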
HDAC3 inhib = HDAC3 deacetylase inhibitors, primary screen, biochemical, fluorescence, cell-free homogeneous; 320,000 compounds, 0.15% hits; recombinant HDAC3, fluorogenic peptide/trypsin coupled; inhibition, % at 8.3 µM; in the data active means inhibition above about 26%, passing the limit was not always enough; inconclusive means no clear call, values can overlap the other calls
* = called active by the depositor; u = inconclusive; x = not tested or not shown. A selection: hits, their analogues and other compounds. The true share with any hit is near 4.6%.

SMILES	ALR inh	Rtt109 Vps75	UCH37 DUB inh	M18AAP inhibitor	FAS-TE inh	HDAC3 inhib
Cc1nccn1CC(=O)c1ccc(O)c(O)c1	87*	-3	2	x	-8	-3
NC(=NOC(=O)CCCC(=O)O)c1ncc(C(F)(F)F)cc1Cl	x	x	0	x	x	x
CC(C)(C)S(=O)(=O)C(C#N)=NNc1ccc(S(C)(=O)=O)cc1	x	x	20	x	x	x
ON=C(c1ccc(Cl)cc1)c1ncc(C(F)(F)F)cc1Cl	x	x	4	x	x	x
Cc1c(/C(O)=C2/C(=O)C(=O)N(CCN3CCOCC3)C2c2cccs2)cnn1-c1ccccc1 (centres undefined)	u	15	14	0	-8	3
COc1ccc(-c2csc(N=C(N)N)n2)cc1	98*	6	3	2	-2	6
C=C(C)C(=O)OC1(C(F)(F)F)Oc2cc(C)ccc2NC1=O (centres undefined)	98*	-1	3	-3	-6	29*
CC(C)OC(=O)C(=O)NNc1ccccc1	100*	x	1	-9	-1	-9
O=C(CNC(=O)c1ccccc1Br)N/N=C/c1ccc(O)cc1	99*	-5	x	0	0	1
CSc1ccc(Cl)c(C(=O)N(C)CC(=O)Nc2ccc(N3CCOCC3)cc2)c1	89*	4	5	x	-4	0
Cc1ccc(NC(=O)CC2Oc3ccccc3NC2=O)c(C)c1 (centres undefined)	-3	21	4	0	-4	-14
Cc1nc(C#N)c(N/N=C/c2cccc(Cl)c2)o1	97*	1	x	1	8	-1
CCN=c1scc(C)n1/N=C/c1ccsc1	99*	0	x	5	-3	4
COc1cccc(-c2nc(CS(=O)(=O)CC(=O)Nc3ccccc3Br)c(C)o2)c1	94*	-3	1	2	11	0
O=C1CS/C(=N/N=C/c2ccco2)N1Cc1ccc(F)cc1	90*	x	x	-8	13	7
CCOC(=O)c1sc(NC(=O)c2ccc(S(=O)(=O)N3CCCCCC3)cc2)nc1-c1ccccc1	-4	2	-81	-1	46	-6
O=C(NN=Cc1ccccn1)c1cc(-c2ccc(Cl)s2)[nH]n1	x	x	7	x	x	x
O=C1CC(N2CCc3ccccc32)C(=O)N1c1ccc(F)cc1 (centres undefined)	99*	7	3	5	-2	0
CC(=O)Nc1ccc(SCC(=O)Nc2ccccc2-c2ccccc2)cc1	98*	2	1	0	-2	1
COC(=O)c1c(C)[nH]c(C=NNc2ccccc2)c1C	x	x	2	x	x	x
CCOC1=C2[C@@H](CN(S(=O)(=O)c3ccc(C)cc3)[C@H]2c2cccc3ccccc23)[C@H]2C(=O)NC(=O)[C@H]2C1	x	x	x	x	13	x
Cc1cc(C(C#N)c2ccccc2)n2ncnc2n1 (centres undefined)	62	1	5	-11	-5	2
Cn1nnc2c[n+](CC(=O)c3ccc(Cl)cc3)cc(Br)c21	91*	x	4	-2	-4	-1
COC(=O)c1ccc(NC(=O)CSc2nnc(C)n2-c2ccccc2)cc1	-5	3	4	2	-2	-1
CCC1(C)C2(C#N)C(N)=NC(OC)(OC)C12C#N (centres undefined)	2	1	2	-14	-6	-1
SMILES	ALR inh	Rtt109 Vps75	UCH37 DUB inh	M18AAP inhibitor	FAS-TE inh	HDAC3 inhib
Cc1nnc(NC(=O)c2cccc(S(=O)(=O)N3CCc4ccccc43)c2)s1	5	0	27*	-11	4	0
Cc1ccc(C=NNC(=O)c2cc(C3CC3)nc3ccccc23)o1	x	x	5	x	x	x
Clc1ccc(-c2csc(NN=Cc3cccnc3)n2)c(Cl)c1	x	x	-9	x	x	x
CNC(=O)CON=Cc1ccc(N(C)C)cc1	x	x	-4	x	x	x
COc1ccc(NC2CCCN(C(=O)CCn3cccn3)C2)cc1 (centres undefined)	99*	-5	2	5	-8	2
CCOC(=O)c1cc(-c2ccc(/C=C3/C(=O)NC(=O)C(C#N)=C3C)o2)ccc1Cl	-20	24	22*	8	-2	8
Cc1cc(C)cc(NC(=O)CSc2nc3nc(C)cc(C)c3c(=O)[nH]2)c1	99*	-4	4	x	0	1
COc1ccc(C(=O)NC2=Nc3ccccc3N=C(C)C2c2ccccc2)cc1 (centres undefined)	6	5	2	-10	31	77*
O=C(O)Cn1cc(C(=S)N2CCCCC2)c2ccccc21	91*	3	8	17	-3	10
COc1ccc2nc(Nc3ccc4c(c3)OCO4)sc2c1	x	-1	1	13	11	0
CCOC(=O)c1c(N=CN(C)C)sc(C=O)c1-c1ccccc1	x	x	-5	x	x	x
CCNC(=S)NNC(=O)CC(C)C	-1	-5	-1	12	-4	8
COc1cc(C(=O)N/N=C/c2cn(Cc3ccccc3)c3ccccc23)ccc1O	85*	12	x	18	2	9
CCOc1ccc(C(=O)CSc2nnc3ccccn23)cc1	13	3	0	1	-8	-13
CC(=O)Nc1ccc(SCC(=O)N(C)CC(=O)Nc2ccccc2Cl)cc1	98*	3	7	x	-6	2
C=C(C)C1CC=C(C)C(=NNC(=O)CNc2ccccc2OC)C1 (centres undefined)	x	x	2	x	x	x
CCOc1ccc(NCc2cccn2-c2nnc(N3CCC(C(=O)NCCCN4CC(C)CC(C)C4)CC3)s2)cc1 (centres undefined)	100*	6	x	2	-6	12
CC1CN(C(=O)C(C)N2CCN(c3cccc(Cl)c3)CC2)CC(C)O1 (centres undefined)	88*	8	0	-1	-3	0
CCN(CC)c1ccc(C=Nn2c(=S)[nH]nc(C)c2=O)cc1	x	x	1	x	x	x
Nc1nonc1-n1nnc(C(=O)NN=Cc2ccccc2)c1CN1CCc2ccccc21	x	x	1	x	x	x
C=CCN=C1NN=C(c2cc(C)n(CCOC)c2C)CS1	-1	2	0	-4	-11	3
C=CCNC(=S)Nc1ccc(N(C)C)cc1	99*	-1	4	6	-5	x
O=C(Cn1cc(C(F)(F)F)ccc1=O)NN=Cc1ccc(F)cc1	x	x	4	x	x	x
CC(=O)/C(=N\Nc1ccccc1)Sc1cccc2cccnc12	6	0	x	31*	22	-1
O=C(COC(=O)CNC(=O)c1ccc(Cl)c([N+](=O)[O-])c1)NNC(=O)c1cccs1	x	8	4	x	3	1
O=C(CSc1c2c(nc3ccccc13)CCCC2)NCc1ccco1	98*	-9	4	0	-4	2
Nc1nnnn1CC(=O)NN=Cc1cc([N+](=O)[O-])ccc1O	x	x	7	x	x	x
CC1=Nc2ncnn2C(c2ccccc2)C1=NO (centres undefined)	x	x	4	x	x	x
